{"source": "ChEMBL document CHEMBL1125339", "about": "“Copyrine alkaloids: synthesis, spectroscopic characterization, and antimycotic/antimycobacterial activity of A- and B-ring-functionalized sampangines” (1992)", "key": {"[1]": {"system": "Cryptococcus neoformans", "test": "In vitro antifungal activity against Cryptococcus neoformans ATCC 32264."}, "[2]": {"system": "Candida albicans", "test": "In vitro antifungal activity against Candida albicans B311.", "type": "functional", "outline": "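Cells grown 24 h at 37 °C in Sabouraud dextrose broth, centrifuged, washed and resuspended in 0.9% saline at 10^6 CFU/mL (hemacytometer). MIC by 2-fold serial dilution in yeast nitrogen broth with a 10 μL loop inoculum. Incubation at 37 °C, read at 24 and 48 h. MIC is the lowest inhibitory concentration. Amphotericin B is the control. Replicate evaluations.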"}, "[3]": {"system": "Mycobacterium intracellulare", "test": "In vitro anti-mycobacterial activity against Mycobacterium intracellular ATCC 23068.", "type": "functional", "outline": "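Organism grown on Lowenstein-Jensen medium for 48 h at 37 °C. Active compounds from the agar-well screen (1 mg/mL, zone >4 mm) go to 2-fold serial broth dilution in Mueller-Hinton broth. 10 μL loop inoculum per tube, 37 °C for 72 h. MIC is the lowest concentration inhibiting growth. Rifampin is the positive control. Replicate evaluations.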"}, "[4]": {"system": "Aspergillus fumigatus", "test": "In vitro antifungal activity against Aspergillus fumigatus ATCC 26934.", "type": "functional", "outline": "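Inoculum is a surface-growth suspension from agar slants in sterile water. Compounds active in the agar-well diffusion screen (1 mg/mL, zone >4 mm) are tested by 2-fold serial dilution in Sabouraud dextrose broth. 10 μL loop inoculum, 30 °C, read at 48 and 72 h. MIC is the lowest growth-inhibiting concentration. Amphotericin B is the control. Replicate evaluations.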"}}}
{"smiles": "O=C1c2ccccc2-c2nccc3ccnc1c23", "note": "[SAMPANGINE]", "values": [{"measurement": "MIC", "setting": "[1]", "result": 0.78, "unit": "µg/mL"}, {"measurement": "MIC", "setting": "[2]", "result": 1.56, "unit": "µg/mL"}, {"measurement": "MIC", "setting": "[3]", "result": 0.78, "unit": "µg/mL"}, {"measurement": "MIC", "setting": "[4]", "result": 1.56, "unit": "µg/mL"}]}
{"smiles": "O=C1c2ccccc2-c2nccc3c(Br)cnc1c23", "values": [{"measurement": "MIC", "setting": "[1]", "result": 0.1, "unit": "µg/mL"}, {"measurement": "MIC", "setting": "[2]", "result": 3.12, "unit": "µg/mL"}, {"measurement": "MIC", "setting": "[3]", "result": 3.12, "unit": "µg/mL"}, {"measurement": "MIC", "setting": "[4]", "result": 50, "unit": "µg/mL"}]}
{"smiles": "O=C1c2ccccc2-c2nccc3c(Cl)cnc1c23", "values": [{"measurement": "MIC", "setting": "[1]", "result": 0.1, "unit": "µg/mL"}, {"measurement": "MIC", "setting": "[2]", "result": 0.39, "unit": "µg/mL"}, {"measurement": "MIC", "setting": "[3]", "result": 3.12, "unit": "µg/mL"}]}
{"smiles": "[N-]=[N+]=Nc1cnc2c3c(nccc13)-c1ccccc1C2=O", "values": [{"measurement": "MIC", "setting": "[1]", "result": 6.25, "unit": "µg/mL"}, {"measurement": "MIC", "setting": "[2]", "result": 25, "unit": "µg/mL"}]}
{"smiles": "C[C@@H]1[C@H](O)[C@@H](C)/C=C/C=C/C=C/C=C/C=C/C=C/C=C/[C@H](O[C@@H]2O[C@H](C)[C@@H](O)[C@H](N)[C@@H]2O)C[C@@H]2O[C@](O)(C[C@@H](O)C[C@@H](O)[C@H](O)CC[C@@H](O)C[C@@H](O)CC(=O)O[C@H]1C)C[C@H](O)[C@H]2C(=O)O", "note": "[AMPHOTERICIN B]", "values": [{"measurement": "MIC", "setting": "[1]", "result": 0.39, "unit": "µg/mL"}, {"measurement": "MIC", "setting": "[2]", "result": 0.78, "unit": "µg/mL"}, {"measurement": "MIC", "setting": "[4]", "result": 0.39, "unit": "µg/mL"}]}
{"smiles": "CCc1ccnc2c1C(=O)c1ccccc1C2=O", "values": [{"measurement": "MIC", "setting": "[1]", "result": 3.12, "unit": "µg/mL"}, {"measurement": "MIC", "setting": "[2]", "result": 100, "unit": "µg/mL"}, {"measurement": "MIC", "setting": "[3]", "result": 12.5, "unit": "µg/mL"}]}
{"smiles": "Cc1ccnc2c1C(=O)c1ccccc1C2=O", "note": "[CLEISTOPHOLINE]", "values": [{"measurement": "MIC", "setting": "[1]", "result": 1.56, "unit": "µg/mL"}, {"measurement": "MIC", "setting": "[2]", "result": 12.5, "unit": "µg/mL"}, {"measurement": "MIC", "setting": "[3]", "result": 12.5, "unit": "µg/mL"}, {"measurement": "MIC", "setting": "[4]", "result": 100, "unit": "µg/mL"}]}
{"smiles": "Cc1cnc2c3c(nccc13)C(=O)c1ccccc1-2", "values": [{"measurement": "MIC", "setting": "[1]", "result": 0.39, "unit": "µg/mL"}, {"measurement": "MIC", "setting": "[2]", "result": 0.39, "unit": "µg/mL"}, {"measurement": "MIC", "setting": "[3]", "result": 0.39, "unit": "µg/mL"}, {"measurement": "MIC", "setting": "[4]", "result": 0.78, "unit": "µg/mL"}]}
{"smiles": "CCOc1nc2c3c(nccc3c1Br)-c1ccccc1C2=O", "values": [{"measurement": "MIC", "setting": "[1]", "result": 25, "unit": "µg/mL"}, {"measurement": "MIC", "setting": "[3]", "result": 25, "unit": "µg/mL"}]}
{"smiles": "Nc1cnc2c3c(nccc13)-c1ccccc1C2=O", "values": [{"measurement": "MIC", "setting": "[1]", "result": 25, "unit": "µg/mL"}, {"measurement": "MIC", "setting": "[2]", "result": 100, "unit": "µg/mL"}]}
{"smiles": "O=C1c2ccccc2-c2nccc3c2c1nc1ccccc13", "note": "[BENZOSAMPANGINE]", "values": [{"measurement": "MIC", "setting": "[1]", "result": 1.56, "unit": "µg/mL"}, {"measurement": "MIC", "setting": "[2]", "result": 0.39, "unit": "µg/mL"}, {"measurement": "MIC", "setting": "[3]", "result": 0.39, "unit": "µg/mL"}, {"measurement": "MIC", "setting": "[4]", "result": 0.39, "unit": "µg/mL"}]}
{"smiles": "COc1cnc2c3c(nccc13)C(=O)c1ccccc1-2", "values": [{"measurement": "MIC", "setting": "[1]", "result": 0.78, "unit": "µg/mL"}, {"measurement": "MIC", "setting": "[2]", "result": 1.56, "unit": "µg/mL"}, {"measurement": "MIC", "setting": "[3]", "result": 1.56, "unit": "µg/mL"}, {"measurement": "MIC", "setting": "[4]", "result": 0.78, "unit": "µg/mL"}]}
{"smiles": "COc1cnc2c3c(nccc13)-c1ccccc1C2=O", "values": [{"measurement": "MIC", "setting": "[1]", "result": 1.56, "unit": "µg/mL"}, {"measurement": "MIC", "setting": "[2]", "result": 3.12, "unit": "µg/mL"}, {"measurement": "MIC", "setting": "[3]", "result": 3.12, "unit": "µg/mL"}]}
{"smiles": "Cc1c2c(nc3ccccc13)C(=O)c1ccccc1C2=O", "values": [{"measurement": "MIC", "setting": "[1]", "result": 25, "unit": "µg/mL"}, {"measurement": "MIC", "setting": "[2]", "result": 25, "unit": "µg/mL"}, {"measurement": "MIC", "setting": "[3]", "result": 1.56, "unit": "µg/mL"}]}
{"smiles": "CO[C@H]1/C=C/O[C@@]2(C)Oc3c(C)c(O)c4c(O)c(c(/C=N/N5CCN(C)CC5)c(O)c4c3C2=O)NC(=O)/C(C)=C\\C=C\\[C@H](C)[C@H](O)[C@@H](C)[C@@H](O)[C@@H](C)[C@H](OC(C)=O)[C@@H]1C", "note": "[RIFAMPIN]", "values": [{"measurement": "MIC", "setting": "[3]", "result": 0.78, "unit": "µg/mL"}]}
